# High-throughput results deposited in PubChem by several laboratories.
# Rows were chosen to be rich in hits. Some 9.4% of all compounds tested hit in one or more screens of this group.
# T cruzi repl: blocks replication of Trypanosoma cruzi; T. cruzi beta-gal in NIH3T3, luminescence, 90 h; inhibition, % (no concentration beside the values); actives 1.4% (n = 300,000);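 active = mean inhibition across valid replicates above about 55%, limit read from the data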;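 note: signal also drops with host cell toxicity which is not excluded here; 0% = plate median of DMSO wells and 100% = zero luminescence signal; higher percent means less beta-gal luminescence so fewer parasites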
#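 Read-out: Parasite load inhibition, % | Test system: Mouse NIH/3T3 fibroblasts infected with β-gal-expressing T. cruzi Tulahuen C4 | Amount: 5,000 cells/well | Medium: DMEM, 2% fetal bovine serum | Signal: GalScreen β-gal luminescence, detergent lysis, 60 min | Timing: 3 h attach, ≥90 h co-culture | Also added: Tulahuen C4 trypomastigotes, 5000/well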
# Lmaj promast: inhibitors of Leishmania major promastigote growth; Leishmania major promastigotes, resazurin fluorescence viability; actives 9% (n = 200,000); AID 1063; inhibition, % at 10 µM; in the data active = inhibition above about 50%;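 note: promastigotes grown with compound for 44 hours at 28 °C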
# Mdm2-MdmX inh: inhibitors of human Mdm2/MdmX interaction. inhibition, % at 8 µM. SaOS-2 split-luciferase Mdm2/MdmX complementation, luminescence. actives 3% (n = 330,000);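 active = inhibition of at least 50% at 8 µM in the primary screen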
# CSC inhib: blocks cancer stem cells; cancer stem cell-like cells viability, luminescence; AID 2717; inhibition, % at 7.5 µM; actives 1.1% (n = 300,000); in the data active = inhibition above about 75%; tested in HMLE shEcad cells
# SKKanGAS inh: SKKanGAS growth inhibition. inhibition, % at 7.5 µM. S. pyogenes SKKanGAS, kanamycin growth, BacTiter-Glo, 6 h. actives 1.3% (n = 300,000);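 active = mean replicate score, as percent of positive control median, at least 50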;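 note: strain carries kanamycin resistance gene driven by streptokinase promoter and grows in 40 µg/ml kanamycin; loss of luminescence reflects streptokinase promoter inhibition or plain growth inhibition; 0% = median of DMSO wells and 100% = positive control at its reference dose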
# Beta cell apopt: blocks beta cell apoptosis | actives 0.8% (n = 300,000) | INS-1E cytokine-induced death, ATP luminescence, 48 h; percent of positive-control rescue, neutral wells zero | protection from apoptosis, % (no concentration beside the values);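 active = Every replicate reaches about 75%, or at least half do and their mean reaches it too, limit read from the data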;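 note: 0% = cytokine-treated negative control wells and 100% = positive control rescue; higher means more ATP so stronger rescue from cytokine killing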
# Mdm2-MdmX conf: human Mdm2/MdmX binding inhibition, confirmed. AID 489028. luminescent assay. shares compounds with Mdm2-MdmX inh. actives 55% (n = 10,000). inhibition, % at 8 µM; in the data active = inhibition above about 40%
# FLuc counter: full-length luciferase inhibition in Mdm2/MdmX counter-screen; shares compounds with Mdm2-MdmX inh; SaOS-2 full-length luciferase counterscreen, luminescence; inhibition, % at 8 µM; actives 77% (n = 6,200);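 active = mean inhibition at 8 µM reaching about 37%, which flags the compound as non-specific, limit read from the data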;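 note: p53-null SaOS-2 cells with luciferase driven by a doxycycline-inducible promoter; compound on cells about two nights before reading with doxycycline added after day one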
# Starred values were filed as active, the others as inactive; . = no result given.
SMILES,T cruzi repl,Lmaj promast,Mdm2-MdmX inh,CSC inhib,SKKanGAS inh,Beta cell apopt,Mdm2-MdmX conf,FLuc counter
N#Cc1ccccc1COC(=O)c1cccc(S(=O)(=O)N2CCCC2)c1,.,.,-7,.,.,2,.,.
CC(C)COCC(CN(Cc1ccccc1)c1ccccc1)N1CCCC1 (centres undefined),2,.,60*,10,-2,6,34,.
COc1ccc(F)cc1S(=O)(=O)Nc1ccncc1,5,.,16,-5,1,-4,.,.
Cc1nn(CC(=O)NCC(C)c2ccccc2)c(=O)c2cc(-c3ccccc3)nn12 (centres undefined),-11,.,5,6,-9,-3,.,.
COc1cc(OC)c2c(-c3cccc(-c4ccc(CO)cc4)c3)cc(=O)oc2c1,.,.,74*,.,.,.,63*,62*
COc1ccc(-c2csc(N(CCCN(C)C)C(=O)c3ccccc3Cl)n2)cc1,50,.,71*,24,-17,7,49*,84*
COc1ccc(C(=O)Nc2nc3ccccc3s2)cc1,5,.,10,11,-1,.,.,.
Cc1ccccc1C(=O)NC1CCN(CC(=O)Nc2ccccc2Cl)CC1,8,.,6,-6,2,1,.,.
Cc1cc(C)cc(N(CCC(=O)Nc2nnc(C3CC3)s2)S(=O)(=O)c2ccc(Cl)cc2)c1,1,82*,51*,23,7,-3,60*,76*
COc1ccc(-c2cc3c(=O)n(CC(=O)NCc4ccc(F)cc4)ncn3n2)cc1,-37,.,86*,17,-4,32,21,.
Cc1ccc(N2C(=O)c3cccc4c([N+](=O)[O-])ccc(c34)C2=O)c2cccnc12,54,.,92*,64,26,45,60*,60*
Cc1ccc(S(=O)(=O)n2nc(-n3c(C)ccc3C)c3c(F)cccc32)c2ccccc12,37,.,50*,31,24,0,3,.
Cc1ccc(Nc2nc(NCc3ccco3)c3ccccc3n2)cc1,66*,101*,70*,56,8,76*,-42,.
COc1ccc(-c2nn(C)c(=O)c3ccccc23)cc1NS(C)(=O)=O,7,6,68*,16,0,-22,27,.
COc1cccc(C(=O)NCC(c2ccc3c(c2)OCO3)N2CCN(c3ccc(F)cc3)CC2)c1 (centres undefined),18,.,3,11,-11,2,.,.
CC(C)(C)CC(=O)Nc1cc(S(=O)(=O)N2CCCCCC2)ccc1Cl,5,5,25,.,3,.,.,.
O=C(Nc1ccc(N2CCCC2)cc1)c1ccc([N+](=O)[O-])cc1Cl,21,-5,-16,0,2,-3,.,.
CSc1ccc(COC(=O)c2cc([N+](=O)[O-])ccc2N2CCOCC2)cc1,41,.,61*,60,0,68,77*,113*
COCc1ccc(CN2CCC(C(=O)Nc3cccc(-c4cccc(Cl)c4)c3)CC2)o1,17,.,78*,0,2,-1,54*,58*
Cc1cnc(NC(=O)C2CC(=O)N(c3ccc4c(c3)OCCO4)C2)s1 (centres undefined),.,.,22,-10,.,-13,.,.
Cc1cc2c(cc1C)-c1c(ssc1=Nc1ccc(S(N)(=O)=O)cc1)C(C)(C)N2,26,12,62*,-2,50*,28,40*,44*
COC(=O)c1cc(OC)c(OC)cc1NC(=O)c1csc(C)c1,23,.,3,20,-4,6,.,.
CC(C)c1ccc(N=c2c([N+](=O)[O-])nn(-c3ccc4c(c3)OCCO4)n2O)cc1,53,2,5,23,21,0,.,.
CN(C)CCCN(C(=O)c1ccc2c(c1)CCCC2)c1nc2ccc(Cl)cc2s1,45,79*,54*,-5,2,17,19,.
CCOC(=O)c1sc2nc(SC)nc(-c3ccc(Cl)cc3)c2c1N,3,-5,60*,-9,-2,16,13,.
SMILES,T cruzi repl,Lmaj promast,Mdm2-MdmX inh,CSC inhib,SKKanGAS inh,Beta cell apopt,Mdm2-MdmX conf,FLuc counter
CCNc1nc(NC(C)C)nc(Oc2ccc(OCCOc3ccc(C)cc3)nn2)n1,3,31,52*,-5,1,5,21,.
CCOc1cc(-c2nc(-c3ccccc3)c(-c3cc([N+](=O)[O-])ccc3C)[nH]2)ccc1O,57*,35,57*,.,17,5,13,.
COCCN1CCN(Cc2cn(C)nc2-c2ccc(Oc3ccccc3)cc2)CC1,32,.,16,25,0,0,.,.
C=CC[C@H](CC(=O)N(CCO)Cc1ccccc1)C(=O)N[C@@H](COC(=O)[C@@H](CC=C)Cc1ccc(F)cc1)Cc1c[nH]c2ccccc12,.,.,91*,26,.,-3,20,.
CCOC(=O)c1c(NC(=S)Nc2ccccc2)sc(C)c1C,4,-2,-10,1,6,-4,.,.
COc1ccc(/C(N)=N/OC(=O)c2cccs2)cc1,3,.,-92,22,8,-1,.,.
O=C(N/N=C/c1ccc(F)cc1)c1cc(-c2ccccn2)nc2ccccc12,.,.,9,.,.,.,.,.
Cc1cc(S(=O)(=O)N2CCN=C2c2ccccc2)ccc1F,-20,0,4,-5,-8,-3,.,.
CC1CN(C(=O)c2cc(-c3ccc(Cl)s3)nc3ccccc23)CC(C)O1 (centres undefined),13,.,9,-5,-7,0,.,.
COc1ccccc1Nc1nc(NCC(C)C)nc(N)c1[N+](=O)[O-],17,.,62*,24,1,.,47*,59*
O=c1cc(CSc2ccc(Cl)cc2)nc(-c2ccccn2)[nH]1,59*,.,89*,94*,97*,80*,78*,31
CC(Oc1ccc(Cl)cc1C(N)=O)C(=O)N1CCc2ccccc21 (centres undefined),.,.,-5,-2,.,1,.,.
COc1ccc(OCc2cccc(C(=O)O)c2)cc1,-17,.,85*,39,30,-4,81*,50*
CC(C)C[C@@H](C(=O)NC1CCN(Cc2ccccc2)CC1)N1C(=O)N2CCc3c([nH]c4ccccc34)[C@@]2(C)C1=O,65*,.,60*,12,7,7,46*,58*
COc1ccc(OC)c(S(=O)(=O)N2CCC(C(=O)N3CCCCCC3)CC2)c1,26,.,-17,-12,2,-5,.,.
O=C(CN1C(=O)C2C3CCC(C3)C2C1=O)N1CCN(Cc2ccccc2)CC1 (centres undefined),6,-7,2,1,-15,-4,.,.
COc1ccc(Cn2c(=S)[nH]c3cc(C(=O)NCc4cccnc4)ccc3c2=O)cc1,3,-9,74*,29,4,11,-8,.
O=C(CN1C(=O)c2ccccc2S1(=O)=O)c1ccccc1F,-7,.,21,18,10,.,.,.
Cc1ccc(C)c(OCC(O)CN2CCC(CN3C(=O)c4cccc5cccc(c45)C3=O)CC2)c1 (centres undefined),52,100*,60*,33,8,67,33,.
